HSV replic up – enhancers of HSV replication in host cells, fold increase, host cell viability | HSV replication augmentation in cells | maximum fold increase | 0.005% of 220,000 active | AID 1956, 2009; in the data active means maximum fold increase above about 1.5; tested in PC3 cells
HKDC1 inhibitor – HKDC1 hexokinase inhibitors, primary screen, biochemical, fluorescence, uHTS. Q2TB90. 0.16% of 340,000 active. inhibition, % at 20 µM. AID 493160, 2011. recombinant HKDC1, G6PDH/diaphorase resazurin coupled fluorescence;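 active means inhibition above about 35% when tested at 20 µM, limit read from the data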;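 further: plate controls were DMSO wells with enzyme for no effect and DMSO wells lacking enzyme for full effect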
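Assay system: in-house recombinant HK5 (HKDC1) enzyme. Input: HKDC1 at 5 µg/mL. Medium: Tris pH 8.0 buffer with MgCl2, Tween-20, BSA, BME. Dosing: single 20 µM dose. Schedule: 90 min reaction incubation at room temperature, dark. Signal: resazurin-to-resorufin fluorescence via G6PDH and diaphorase coupling, 525/613 nm. Controls: DMSO-enzyme wells negative, buffer-substituted wells positive.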
PERK inhibitor – block of dimerizer-induced PERK translation repression, primary screen, PERK inhibitor project, CHO PERK-DD cells, SEAP luminescence, HTS | Eukaryotic translation initiation factor 2-alpha kinase 3 (Homo sapiens), Q9NZJ5 | CHO PERK-DD fusion, SEAP luminescence translation reporter | inhibition, % at 5.6 µM | 0.17% of 220,000 active;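 active means inhibition above the mean inhibition of all tested compounds plus 3 SD, set separately per screening campaign, cut at about 2.9% in these data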;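 further: PERK kinase domain activated by AP20187 dimerizer at 100 nM; 0% = DMSO with dimerizer and 100% = rapamycin at 8.4 µM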
Target sequence (Q9NZJ5 whole entry, looked up, the tested form may be a part): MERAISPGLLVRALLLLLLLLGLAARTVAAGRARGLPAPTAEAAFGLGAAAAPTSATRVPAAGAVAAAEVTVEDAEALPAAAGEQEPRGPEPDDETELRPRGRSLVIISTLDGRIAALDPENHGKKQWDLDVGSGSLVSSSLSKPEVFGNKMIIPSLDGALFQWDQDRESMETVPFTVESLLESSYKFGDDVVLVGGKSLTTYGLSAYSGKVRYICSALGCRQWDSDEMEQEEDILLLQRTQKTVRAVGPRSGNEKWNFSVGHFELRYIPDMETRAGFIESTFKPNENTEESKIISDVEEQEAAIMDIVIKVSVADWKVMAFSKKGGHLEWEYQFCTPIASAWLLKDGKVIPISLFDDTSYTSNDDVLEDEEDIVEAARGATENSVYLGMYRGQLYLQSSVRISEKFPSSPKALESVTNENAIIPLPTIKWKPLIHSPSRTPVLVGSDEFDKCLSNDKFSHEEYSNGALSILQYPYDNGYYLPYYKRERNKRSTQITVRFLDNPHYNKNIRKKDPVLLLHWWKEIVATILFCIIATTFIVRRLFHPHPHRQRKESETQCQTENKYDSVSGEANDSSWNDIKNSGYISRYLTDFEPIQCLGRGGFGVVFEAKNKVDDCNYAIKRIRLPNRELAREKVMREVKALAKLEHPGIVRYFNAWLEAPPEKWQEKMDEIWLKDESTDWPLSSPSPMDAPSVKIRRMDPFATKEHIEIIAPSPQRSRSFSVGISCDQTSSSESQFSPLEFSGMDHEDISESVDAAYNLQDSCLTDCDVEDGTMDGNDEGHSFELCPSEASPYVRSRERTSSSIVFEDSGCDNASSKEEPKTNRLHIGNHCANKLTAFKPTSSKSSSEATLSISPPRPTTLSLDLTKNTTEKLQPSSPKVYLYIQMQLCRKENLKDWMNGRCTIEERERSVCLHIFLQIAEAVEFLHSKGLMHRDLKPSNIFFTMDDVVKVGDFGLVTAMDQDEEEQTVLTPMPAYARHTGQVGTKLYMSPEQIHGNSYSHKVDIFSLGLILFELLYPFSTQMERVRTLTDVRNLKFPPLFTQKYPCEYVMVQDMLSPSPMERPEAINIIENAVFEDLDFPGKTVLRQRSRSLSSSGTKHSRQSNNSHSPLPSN
Dynein transport – inhibitors of GR-EGFP nuclear translocation, primary screen, dynein cargo transport inhibitor project, imaging, high-content, 3617.4 mouse cells. 0.47% of 220,000 active. AID 1381, 2008. test concentration mostly 20 µM; stimulated with dexamethasone, 1 µM; hits give low values. z-score, hits read low;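 active means plate z-score of nuclear minus cytoplasmic receptor signal below a set negative limit, without overly bright fluorescence or cell loss, cut at about -3.5 in these data, passing the limit was not always enough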;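 further: z-score of nuclear minus cytoplasmic ring GR-EGFP intensity difference per well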
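Buffer or medium: tet-free, stripped-serum medium; reagent: dexamethasone at 1.0 µM final, 30 min; incubation: 48 h induction, 1 h compound, 30 min dex at 37 °C; measured by: formaldehyde fixation, Hoechst nuclear stain, 10x automated fluorescence imaging; read-out: nuclear-to-cytoplasmic GR-EGFP distribution per well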
Autophagy HCS – autophagy modulators in MEF cells, primary screen, imaging, high-content, MEF GFP-LC3. AID 463193, 2010. calls only at 10 µM (by protocol). 0.98% of 190,000 active. MEF GFP-LC3 puncta imaging; test concentration mostly 10 µM;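 active means percentage of spot-positive cells more than 3 SD above its plate mean, without a fluorescence outlier flag or 80% toxicity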;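 further: spot-positive cell cutoff set from DMSO-treated cells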
Tb hexokinase – Trypanosoma brucei hexokinase 1 inhibitors, primary screen, biochemical, G6PDH-coupled NADH absorbance, MLSCN library; recombinant TbHK1, G6PDH-coupled NADH A340; inhibition, % at 10 µM; 0.11% of 220,000 active; AID 1430, 2008;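 active means inhibition of 50% or more in the single-dose primary screen; inactive means inhibition below 50%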
HKDC1 act conf – HKDC1 hexokinase activators, confirmation, biochemical, single concentration; AID 504708, 2011; 14% of 740 active; shares compounds with HKDC1 inhibitor; recombinant HKDC1, G6PDH/diaphorase resazurin fluorescence; hits give low values; inhibition, % at 20 µM;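 active means inhibition at or below a set negative limit, negative inhibition meaning the enzyme was activated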
* marks the source's active call; other numbers are inactive results; i = inactive; ? = inconclusive; . = no result shown; + = active, no number. Most compounds without a hit are left out; they make up all but 1.2% or so of the library.

SMILES | HSV replic up | HKDC1 inhibitor | PERK inhibitor | Dynein transport | Autophagy HCS | Tb hexokinase | HKDC1 act conf
O=C(O)CCNc1cc(N2CCN(C(=O)c3ccco3)CC2)c2noc3c2c1C(=O)c1ccccc1-3 | . | 39* | . | . | . | . | 14
COc1ccc2c(C)cc(SCC(=O)Nc3nsc(-c4ccc(C)cc4)n3)nc2c1 | . | 9 | -1 | 0.016 | i | 1 | .
Cc1[nH]c2ccccc2c1CC#N | i | -2 | 0 | -0.72 | . | -3 | .
Cc1ccc(NC(=O)CN2C(=O)S/C(=C/c3ccc(-c4cc(C(=O)O)ccc4C)o3)C2=O)cc1C | i | 43* | 0 | -0.52 | i | 31 | 1
O=C1C(Cl)=C(NC(=O)c2ccccc2)C(=O)C(Cl)=C1NC(=O)c1ccccc1 | . | 43* | . | . | . | . | 41
O=C1NN(c2ccccc2)C(=O)/C1=C\c1cccc(OC(=O)c2cccs2)c1 | i | 24 | 0 | -3.3 | i | -2 | .
CC[C@@H](NS(=O)(=O)c1ccc(C)cc1)C(=O)Oc1ccc2c3c(c(=O)oc2c1)CCC3 | i | 34 | -1 | 1.1 | i | -10 | 1
COc1ccc(-c2csc(Nc3ccc(S(N)(=O)=O)cc3)n2)cc1 | i | -42 | 0 | -0.35 | i | -23 | -25
O=C(c1ccc([N+](=O)[O-])cc1)N(Cc1ccc(Cl)cc1Cl)N1C(=O)CCCC1=O | i | -9 | 0 | -0.88 | i | -4 | .
COc1ccccc1N(C)S(=O)(=O)c1ccc(Cl)c(C(=O)NCC2(N(C)C)CCCCC2)c1 | . | 42* | . | . | . | . | -28
COc1ccccc1NC(=O)CC(=O)CSc1nnc(-c2ccc(C)cc2)n1C | i | -3 | 2 | 0.33 | i | -2 | .
NC1=C(Cl)C(=O)c2ccc(S(N)(=O)=O)cc2C1=O | . | -134 | . | . | . | . | -43*
CC(C)(C=O)C1=CC(=O)c2ccccc2C1=O | i | 51* | 0 | -3.6* | i | -18 | 41
O=C(OCC(=O)N1CCN(C(=O)c2ccco2)CC1)c1cc(-c2ccccc2)nc2ccccc12 | i | 37* | -1 | 0.035 | i | -12 | -23
Cc1cc(C(=O)COC(=O)c2cc(O)c3ccccc3c2O)c(C)n1CC1CCCO1 (configuration not stated) | i | 47* | 0 | -6.7 | i | -7 | 15
CC1=C(SCc2ccccc2)C(=O)c2ccccc2C1=O | . | 44* | . | . | . | . | 24
Cc1ccc(S(=O)(=O)/N=C2/C=C(Sc3ncn[nH]3)C(=O)c3ccccc32)cc1 | i | 69* | 1 | -3.7* | i | 35 | 63
CCOc1ccc2c(ccc(/C=C/c3cc(C)c4cccnc4c3O)[n+]2C)c1 | . | 46* | . | . | . | . | 8
CC(C)(C)c1ccc(S(=O)(=O)/N=C2\C=C(NS(=O)(=O)c3ccccc3)C(=O)c3ccccc32)cc1 | . | 27 | . | . | . | . | .
COc1ccc(/C=C/C(=O)c2ccc(C(=O)/C=C/c3ccc(OC)c(OC)c3)cc2)cc1OC | . | 20 | . | . | . | . | .
Cc1ccc(C2=NN(CC(=O)NCCC(C)C)C(=O)CC2)cc1 | . | -3 | . | . | . | . | .
CC1(C)CC[C@]2(C(=O)n3ccnc3)CC[C@]3(C)[C@H](C(=O)C=C4[C@@]5(C)C=C(C#N)C(=O)C(C)(C)[C@@H]5CC[C@]43C)[C@@H]2C1 | . | 48* | . | . | . | . | 33
COc1cc(N2CCCC2)c(OC)cc1/C=C(/C#N)c1ccc(Br)cc1 | ? | 12 | -1 | 0.25 | ? | -15 | .
Cc1nc2c3cc(F)ccc3n(Cc3ccccc3)c2s1 | i | -60 | -1 | 1.2 | i | -1 | -61*
COc1ccc(OC)c2[nH]c(=O)c(CCNC(=O)c3ccc(S(=O)(=O)N4CCCC4)cc3)cc12 | . | 33 | -1 | 0.071 | i | -3 | 32
SMILES | HSV replic up | HKDC1 inhibitor | PERK inhibitor | Dynein transport | Autophagy HCS | Tb hexokinase | HKDC1 act conf
CC(C(=O)O)N1C(=O)/C(=C/C=C/c2ccco2)SC1=S (configuration not stated) | i | 56* | 0 | 0.56 | i | 30 | 5
COc1ccc(C2C(C#N)=C(N)Oc3cc(O)ccc32)cc1OC (configuration not stated) | i | -3 | -1 | -0.14 | i | 8 | .
S=C(NCCc1ccc(Cl)cc1)NCc1ccccc1 | . | -63 | . | . | . | . | -12
COc1cc(C2c3c([nH]c(=O)[nH]c3=O)Nc3ccc4ccccc4c32)cc(OC)c1OC (configuration not stated) | i | 37* | 1 | 0.29 | i | -9 | 44
COc1ccc(-c2oc3ncnc(NCCCN4CCOCC4)c3c2-c2ccc(OC)cc2)cc1 | i | 15 | -1 | 0.35 | i | -28 | .
CCOC(=O)c1c(-c2ccccc2)csc1NC(=O)c1cc(-c2ccccc2OC)on1 | . | -9 | . | . | . | . | .
COc1cccc(NC(=O)c2ccnc(N3CCC(C(=O)NCc4ccccc4OC)CC3)c2)c1 | . | -5 | . | . | . | . | .
O=c1c2ccccc2nc(/C=C/c2cccnc2)n1Cc1ccccc1 | i | 81* | -1 | -1.3 | i | -18 | 61
Cc1cc(C)n(Cc2ccc(C(=O)N/N=C/c3ccc(-c4ccc([N+](=O)[O-])cc4)o3)o2)n1 | . | 66* | . | . | . | . | 31
NC(=O)c1ccc2c(c1)S(=O)(=O)c1ccccc1C2=O | i | -4 | 2 | 0.9 | . | -10 | .
O=C(O)c1[nH]c2ccccc2c1C(c1cc(Cl)cc([N+](=O)[O-])c1O)c1c(C(=O)O)[nH]c2ccccc12 | . | 38* | . | . | . | . | 32
O=S(=O)(Nc1c(O)ccc2ccccc12)c1cccc2ccccc12 | . | 29 | . | . | . | . | .
CN(C)C(=O)/C(C#N)=C\c1cc(Br)c(Sc2ccc(Cl)cc2)o1 | i | 35* | 0 | -0.27 | i | -4 | 14
Cc1ccc(C(=O)CSc2n[nH]c(-c3ccco3)n2)cc1C | i | 31 | 0 | -0.86 | i | 6 | 31
O=C(O)c1cc(N2N=C(C(F)(F)F)/C(=C/C=C/c3ccco3)C2=O)ccc1Cl | i | 46* | 1 | -1.1 | i | 16 | 57
